The text below walks through data of ChEMBL document CHEMBL3808291, “Bifunctional Peptide-Based Opioid Agonist-Nociceptin Antagonist Ligands for Dual Treatment of Acute and Neuropathic Pain” (J Med Chem, 2016).

Activity calls are given as the source filed them. Numbered stars: 1 amine (or outer) side, 2 acyl side, 3 side chain; on linkers, the order of the positions; unused ones are H or OH. Square brackets hold non-standard residues; d marks the D form. Peptide text beside a SMILES is read from it. X1 = O=C1[C@@H](N[*:1])Cc2ccccc2CN1CCC(=O)[*:2]; Phe(4-F) = N[C@@H](Cc1ccc(F)cc1)C(=O)O; Dmt = Cc1cc(O)cc(C)c1C[C@H](N)C(=O)O

Data set [1] has as its target T1, Nociceptin receptor (Homo sapiens, UniProt P41146). Put plainly: Agonist activity at human nociceptin receptor expressed in CHO cell membrane incubated for 60 mins by [35S]GTPgammaS binding assay relative to control. It counts as functional, cell membranes. On the technique in general: Binding of GTPγS marks nucleotide exchange on a G protein.
For data set [2], the system named is Mus musculus. Kind of data set: Antiallodynic activity in albino Swiss CD1 IGS mouse model of streptozocin-induced type1 diabetic neuropathic pain assessed as increase in mechanical threshold for paw withdrawal at 0.005 nmol, it administered on day 10 after STZ injection measured at 180 mins post dose by Von Frey test. Type of data set: functional, organism-based. Put shortly:
(§1)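 Male CD-1 mice (30–35 g). CCI: sciatic constriction injury, tested on days 7–16 after surgery. STZ diabetes: single ip streptozocin 200 mg/kg; mice with glucose >300 mg/dL included, tested on day 10. Drug in water for injection, given it (5 µL, L5–L6 lumbar puncture) to conscious mice. von Frey (cutoff 6 g) or cold plate (2 °C, 30 s cutoff, paw lift) at 30, 90, 180 min; 6–8 mice/group.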

The species named for data set [3] is Mus musculus. Put plainly: Neurotoxicity in albino Swiss CD1 IGS mouse assessed as motor impairment at 0.5 nmol, it measured after 15 to 120 mins post dose by rotarod test. Type of data set: toxicity, organism-based. Conditions: in vivo, icv_or_intrathecal. An outline of the steps:
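CD-1 mice given intrathecal compound (5 µL, L5–L6), tested at 15 and 120 min on accelerating rotarod, 2 to 40 rpm over 300 s cutoff, after three training sessions.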

In data set [4] the test system is Mus musculus. Kind of data set: Antiallodynic activity in albino Swiss CD1 IGS mouse model of streptozocin-induced type1 diabetic neuropathic pain assessed as increase in mechanical threshold for paw withdrawal at 0.005 nmol, it administered on day 10 after STZ injection measured at 30 mins post dose by Von Frey test. Type of data set: functional, organism-based. Put shortly: as §1

Data set [5] deals with Mus musculus. Put plainly: Antihyperalgesic activity in albino Swiss CD1 IGS mouse model of streptozocin-induced type1 diabetic neuropathic pain assessed as increase in paw withdrawal latency at 0.005 nmol, it administered on day 10 after STZ injection measured at 180 mins post dose by […]. It counts as functional, organism-based. Put shortly: as §1
Data set [6] has as its system Mus musculus. Kind of data set: Antiallodynic activity in albino Swiss CD1 IGS mouse model of streptozocin-induced type1 diabetic neuropathic pain assessed as increase in mechanical threshold for paw withdrawal at 0.008 nmol, it administered on day 10 after STZ injection measured at 180 mins post dose by Von Frey test. It counts as functional, organism-based. Put shortly: (§2)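 Male Albino Swiss CD-1 mice made diabetic by single ip streptozocin 200 mg/kg; glucose >300 mg/dL required; tested day 10. Compound in water for injection, 5 µL intrathecal at L5–L6; von Frey or cold plate (2 °C, 30 s cutoff) at 30, 90, 180 min; 6–8 mice per group.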

In data set [7] the test system is Mus musculus. Put plainly: Antiallodynic activity in albino Swiss CD1 IGS mouse model of streptozocin-induced type1 diabetic neuropathic pain assessed as increase in mechanical threshold for paw withdrawal at 0.008 nmol, it administered on day 10 after STZ injection measured at 30 mins post dose by Von Frey test. Type of data set: functional, organism-based. An outline of the steps:
as §2

Data set [8] has as its target T1, Nociceptin receptor. Kind of data set: Partial agonist activity at human nociceptin receptor expressed in HEK293 cells assessed as inhibition of forskolin-stimulated cAMP production preincubated for 15 mins followed by forskolin addition measured for 90 mins by luciferase reporter gene assay relative to nociceptin. It counts as functional, cell-based. Put shortly:
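HEK293 cells stably expressing human NOP and GloSensor, in Hepes buffer pH 7.4 with 1 mM d-luciferin, pre-equilibrated 2 h at 25 °C. Compound at various concentrations added 15 min before forskolin (0.5 µM final); luminescence read kinetically for 90 min at 25 °C with 0.5 mM IBMX. At least two experiments in duplicate.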

In data set [9] the test system is Mus musculus. Kind of data set: Antihyperalgesic activity in albino Swiss CD1 IGS mouse model of streptozocin-induced type1 diabetic neuropathic pain assessed as increase in paw withdrawal latency at 0.008 nmol, it administered on day 10 after STZ injection measured at 180 mins post dose by […]. Type of data set: functional, organism-based. An outline of the steps: as §2

The target of data set [10] is T1, Nociceptin receptor. Kind of data set: Antagonist activity at human nociceptin receptor expressed in HEK293 cells assessed as inhibition of OFQ/nociceptin-induced suppression of cAMP accumulation up to 20 uM preincubated for 15 mins followed by OFQ/nociceptin addition by luciferase reporter gene assay. It counts as functional, cell-based. A general note: Cyclic AMP is a second messenger, typically raised through Gs and lowered through Gi signalling.

For data set [11], the system named is Mus musculus. Put plainly: Antihyperalgesic activity in intrathecally dosed albino Swiss CD1 IGS mouse model of chronic constriction injury-induced neuropathic pain assessed as increase in paw withdrawal latency administered on day 7 to 16 after CCI surgery measured 30 mins post dose by cold plate test. Type of data set: functional. Put shortly:
(§3)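 Male Albino Swiss CD-1 mice (30–35 g), sciatic chronic constriction injury under chloral hydrate; tested days 7–16 post-surgery. Compound in water for injection, 5 µL intrathecal by lumbar puncture L5–L6 in awake mice.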

Data set [12] deals with Mus musculus. Kind of data set: Antiallodynic activity in intrathecally dosed albino Swiss CD1 IGS mouse model of chronic constriction injury-induced neuropathic pain assessed as increase in mechanical threshold for paw withdrawal administered on day 7 to 16 after CCI surgery measured 30 mins post dose by Von Frey test. It counts as functional. Put shortly:
as §3

The target of data set [13] is T1, Nociceptin receptor. Kind of data set: Displacement of [3H]OFQ/nociceptin from human nociceptin receptor expressed in HEK293 cell membrane incubated for 1 hr by TopCount scintillation counting method. Type of data set: cell membranes. A general note: Loss of bound radioactivity is the signal in a displacement assay; it reports binding, not function.
The test system of data set [14] is Mus musculus. Put plainly: Neurotoxicity in intrathecally dosed albino Swiss CD1 IGS mouse assessed as motor impairment measured after 15 to 120 mins post dose by rotarod test. Conditions: in vivo, icv_or_intrathecal. It counts as toxicity, organism-based. An outline of the steps:
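Intrathecal dosing (water for injection, 5 µL) to male CD-1 mice. After three training sessions, mice placed on accelerating rod (2 to 40 rpm over 300 s cutoff); tested 15 and 120 min after injection.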

T1 sequence (P41146 whole entry): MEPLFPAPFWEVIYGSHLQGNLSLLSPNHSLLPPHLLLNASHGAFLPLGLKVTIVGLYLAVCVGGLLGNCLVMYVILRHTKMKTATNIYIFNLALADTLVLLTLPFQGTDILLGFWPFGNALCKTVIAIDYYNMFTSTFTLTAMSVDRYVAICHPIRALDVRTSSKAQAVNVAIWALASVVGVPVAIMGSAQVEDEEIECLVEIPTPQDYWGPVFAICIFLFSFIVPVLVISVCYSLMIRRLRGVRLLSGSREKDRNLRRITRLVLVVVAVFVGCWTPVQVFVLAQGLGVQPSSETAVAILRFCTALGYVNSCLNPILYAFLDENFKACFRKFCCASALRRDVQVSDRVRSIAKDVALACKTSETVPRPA

On to `CC(=O)N[C@@H](CCCNC(=N)N)C(=O)N[C@@H](Cc1ccc(O)cc1)C(=O)N[C@@H](Cc1ccc(F)cc1)C(=O)N[C@@H](CCCNC(=N)N)C(=O)N[C@@H](Cc1c[nH]c2ccccc12)C(=O)N[C@@H](CCCNC(=N)N)C(N)=O` (Ac-RY[Phe(4-F)]RWR-NH2), for which the Activity at Nociceptin receptor [1] was 70%.

For `Cc1cc(O)cc(C)c1C[C@H](N)C(=O)N[C@H](CCCNC(=N)N)C(=O)N[C@H]1Cc2ccccc2CN(CCC(=O)N[C@@H](CCCNC(=N)N)C(=O)N[C@@H](Cc2ccc(O)cc2)C(=O)N[C@@H](Cc2ccc(F)cc2)C(=O)N[C@@H](CCCNC(=N)N)C(=O)N[C@@H](Cc2c[nH]c3ccccc23)C(=O)N[C@@H](CCCNC(=N)N)C(N)=O)C1=O` (H-[Dmt][dR][X1]RY[Phe(4-F)]RWR-NH2), the result with Mus musculus [2] and in the data set on Mus musculus [5] was inactive. Also, the Activity result in the data set filed under Mus musculus [3] is “Toxic”. Moreover, in the data set on Mus musculus [4], the result was Active.

Regarding `CC[C@H](C)[C@@H](NC(=O)[C@H](CCCNC(=N)N)NC(=O)[C@H](Cc1ccc(O)cc1)NC(=O)[C@H](Cc1ccc(O)cc1)NC(=O)[C@H](CCCNC(=N)N)NC(C)=O)C(=O)N[C@@H](CCCCN)C(N)=O`, the result in the data set on Mus musculus [6] and with Mus musculus [9] was inactive. For the same compound, the outcome with Mus musculus [7] was Active. Also, the inhibition (usually the drop in the measured response relative to a control, in per cent) on Nociceptin receptor [8] was determined as 70%. The inhibition result on Nociceptin receptor [10] was “inactive”.

Regarding `Cc1cc(O)cc(C)c1C[C@H](N)C(=O)N[C@H](CCCNC(=N)N)C(=O)N[C@H]1Cc2ccccc2CN(CCC(=O)N[C@@H](CCCNC(=N)N)C(=O)N[C@@H](Cc2ccc(O)cc2)C(=O)N[C@@H](Cc2ccc(O)cc2)C(=O)N[C@@H](CCCNC(=N)N)C(=O)N[C@@H](Cc2c[nH]c3ccccc23)C(=O)N[C@@H](CCCNC(=N)N)C(N)=O)C1=O` (H-[Dmt][dR][X1]RYYRWR-NH2), the result in the data set on Mus musculus [2] and in the data set with Mus musculus [5] was inactive. Besides, the ED50 with Mus musculus [11] amounted to 0.002 nmol; in the data set with Mus musculus [12] it was 0.0009 nmol. Besides, the outcome in the data set with Mus musculus [4] was Active. Also, the Ki – broadly, a dissociation constant, usually derived from enzyme kinetics or from competition with a known ligand – on Nociceptin receptor [13] came to 47 nM. Also, the Activity entry with Mus musculus [14] is given as “Non-toxic”.
